Reference: ChEMBL document CHEMBL1687913, “Structure-activity relationship, conformational and biological studies of temporin L analogues” (J Med Chem, 2011)
Values after ≈ are worked out from the molar mass of the structure shown. Where a SMILES comes first, the peptide text is derived from it.

Key:
[1] = test system: Staphylococcus epidermidis; assay: Antibacterial activity against Staphylococcus epidermidis ATCC 12228 after 18 to 20 hrs by microbroth dilution method; assay type: functional
Summary of the method: (§1)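 CLSI microbroth dilution, adapted. Mid-log bacteria, 2 × 10^6 CFU/mL in Mueller-Hinton broth, mixed 1:1 with MH broth holding peptide in serial 2-fold dilutions in 20% ethanol (0.75-48 μM). Incubated 18-20 h at 37 °C; growth read as A600. MIC is the lowest concentration giving 100% growth inhibition.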

[2] = test system: Pseudomonas aeruginosa; assay: Antibacterial activity against Pseudomonas aeruginosa ATCC 15692 after 18 to 20 hrs by microbroth dilution method; assay type: functional; summary of the method: as §1
[3] = test system: Staphylococcus capitis; assay: Antibacterial activity against Staphylococcus capitis after 18 to 20 hrs by microbroth dilution method; assay type: functional; summary of the method: as §1
[4] = test system: Staphylococcus aureus; assay: Antibacterial activity against Staphylococcus aureus ATCC 25923 after 18 to 20 hrs by microbroth dilution method; assay type: functional; summary of the method: as §1
[5] = test system: Escherichia coli; assay: Antibacterial activity against Escherichia coli D21 after 18 to 20 hrs by microbroth dilution method; assay type: functional; summary of the method: as §1
[6] = test system: Streptococcus pyogenes; assay: Antibacterial activity against Streptococcus pyogenes ATCC 21547 after 18 to 20 hrs by microbroth dilution method; assay type: functional; summary of the method: as §1
[7] = test system: Pseudomonas aeruginosa; assay: Antibacterial activity against Pseudomonas aeruginosa ATCC 27853 after 18 to 20 hrs by microbroth dilution method; assay type: functional; summary of the method: as §1
[8] = test system: Saccharomyces cerevisiae; assay: Antifungal activity against Saccharomyces cerevisiae after 18 to 20 hrs by microbroth dilution method; assay type: functional
Summary of the method: (§2)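 Yeasts tested by adapted CLSI microbroth dilution in Winge medium. Peptide given in serial 2-fold dilutions (0.75-48 μM, made in 20% ethanol). Incubation 18-20 h at 30 °C, read at A600. MIC taken as the concentration giving complete (100%) growth inhibition.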

[9] = test system: Acinetobacter junii; assay: Antibacterial activity against […] Acinetobacter junii RT-4 after 18 to 20 hrs by microbroth dilution method; assay type: functional; summary of the method: as §1
[10] = test system: Schizosaccharomyces pombe; assay: Antifungal activity against Schizosaccharomyces pombe after 18 to 20 hrs by microbroth dilution method; assay type: functional; summary of the method: as §2
[11] = test system: Pseudomonas syringae; assay: Antibacterial activity against Pseudomonas syringae pv tobaci after 18 to 20 hrs by microbroth dilution method; assay type: functional; summary of the method: as §1
[12] = test system: Priestia megaterium; assay: Antibacterial activity against Bacillus megaterium Bm11 after 18 to 20 hrs by microbroth dilution method; assay type: functional; summary of the method: as §1
[13] = test system: Acinetobacter baumannii; assay: Antibacterial activity against Acinetobacter baumannii ATCC 19606 after 18 to 20 hrs by microbroth dilution method; assay type: functional; summary of the method: as §1
[14] = test system: Enterococcus faecalis; assay: Antibacterial activity against Enterococcus faecalis ATCC 29212 after 18 to 20 hrs by microbroth dilution method; assay type: functional; summary of the method: as §1
[15] = test system: Staphylococcus aureus; assay: Antibacterial activity against Staphylococcus aureus Cowan I after 18 to 20 hrs by microbroth dilution method; assay type: functional; summary of the method: as §1
[16] = test system: Yersinia pseudotuberculosis; assay: Antibacterial activity against Yersinia pseudotuberculosis YPIII after 18 to 20 hrs by microbroth dilution method; assay type: functional
Summary of the method: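 Broth microdilution adapted from CLSI. Mid-log bacteria at 2 × 10^6 CFU/mL in Mueller-Hinton broth were mixed 1:1 with MH broth containing peptide in serial 2-fold dilutions (peptide in 20% ethanol), 0.75-48 μM. Plates were incubated 18-20 h at 37 °C and growth was read as A600. MIC is the concentration giving 100% growth inhibition.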

[17] = test system: Escherichia coli; assay: Antibacterial activity against Escherichia coli ATCC 25922 after 18 to 20 hrs by microbroth dilution method; assay type: functional; summary of the method: as §1
[18] = test system: Candida albicans; assay: Antifungal activity against Candida albicans ATCC 10231 after 18 to 20 hrs by microbroth dilution method; assay type: functional; summary of the method: as §2
[19] = Toxicity in human erythrocytes assessed as hemolysis at 12 uM after 40 mins; assay type: cell-based, Erythrocyte; details: read-out: Activity
Summary of the method: (§3)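 Human red blood cells suspended in 0.9% (w/v) NaCl and incubated 40 min at 37 °C with gentle mixing with serial 2-fold peptide dilutions (peptide predissolved in 20% ethanol). Spun 5 min at 900g; supernatant read at 415 nm. Cells lysed in distilled water set the 100% lysis reference.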

[20] = Toxicity in human erythrocytes assessed as hemolysis at 3 uM after 40 mins; assay type: cell-based, Erythrocyte; details: read-out: Activity; summary of the method: as §3
[21] = Toxicity in human erythrocytes assessed as hemolysis at 6 uM after 40 mins; assay type: cell-based, Erythrocyte; details: read-out: Activity; summary of the method: as §3
[22] = Toxicity in human erythrocytes assessed as hemolysis at 1.5 uM after 40 mins; assay type: cell-based, Erythrocyte; details: read-out: Activity; summary of the method: as §3
[23] = Toxicity in human erythrocytes assessed as hemolysis at 24 uM after 40 mins; assay type: cell-based, Erythrocyte; details: read-out: Activity; summary of the method: as §3

Row | Compound | MIC [1] | MIC [2] | MIC [3] | MIC [4] | MIC [5] | MIC [6] | MIC [8] | MIC [9] | MIC [10] | MIC [11] | MIC [12] | MIC [13] | MIC [14] | MIC [15] | MIC [16] | MIC [17] | MIC [18] | hemolysis at 40 min, 12 µM [19] | hemolysis at 40 min, 3 µM [20] | hemolysis at 40 min, 6 µM [21] | other results
1 | CC[C@@H](C)[C@@H](NC(=O)[C@H](N)CC(C)C)C(=O)N[C@H](CCCNC(=N)N)C(=O)NCC(=O)N[C@H](CC(C)C)C(=O)N[C@H](Cc1ccccc1)C(=O)N[C@H](CCCCN)C(=O)N[C@H](CO)C(=O)N[C@H](Cc1ccccc1)C(=O)N[C@H](Cc1c[nH]c2ccccc12)C(=O)N[C@H](CCC(N)=O)C(=O)N[C@@H](C(=O)N[C@H](Cc1ccccc1)C(N)=O)C(C)C [listing 1 of 2 here] | 6 µM (≈ 9.84 µg/mL) | > 48 µM | 6 µM (≈ 9.84 µg/mL) | 12 µM (≈ 19.7 µg/mL) | 12 µM (≈ 19.7 µg/mL) | 6 µM (≈ 9.84 µg/mL) | > 48 µM | 6 µM (≈ 9.84 µg/mL) | 1.5 µM (≈ 2.46 µg/mL) | 6 µM (≈ 9.84 µg/mL) | 1.5 µM (≈ 2.46 µg/mL) | 6 µM (≈ 9.84 µg/mL) | 12 µM (≈ 19.7 µg/mL) | 3 µM (≈ 4.92 µg/mL) | 24 µM (≈ 39.4 µg/mL) | 12 µM (≈ 19.7 µg/mL) | 12 µM (≈ 19.7 µg/mL) |  |  |  | MIC [7]: > 48 µM
2 | CC[C@@H](C)[C@@H](NC(=O)[C@H](N)CC(C)C)C(=O)N[C@H](CCCNC(=N)N)C(=O)NCC(=O)N[C@H](CC(C)C)C(=O)N[C@H](Cc1ccccc1)C(=O)N[C@H](CCCCN)C(=O)N[C@H](CO)C(=O)N[C@H](Cc1ccccc1)C(=O)N[C@H](Cc1c[nH]c2ccccc12)C(=O)N[C@H](CCC(N)=O)C(=O)N[C@@H](C(=O)N[C@H](Cc1ccccc1)C(N)=O)C(C)C [listing 2 of 2 here] |  |  |  |  |  |  |  |  |  |  |  |  |  |  |  |  |  | 49% | 6% | 15% | hemolysis at 40 min, 1.5 µM [22]: 1%; hemolysis at 40 min, 24 µM [23]: 81%
3 | CC[C@@H](C)[C@@H](NC(=O)[C@@H](CCCNC(=N)N)NC(=O)CNC(=O)[C@@H](CC(C)C)NC(=O)[C@@H](Cc1ccccc1)NC(=O)[C@@H](CCCCN)NC(=O)[C@@H](CO)NC(=O)[C@@H](Cc1ccccc1)NC(=O)[C@@H](Cc1c[nH]c2ccccc12)NC(=O)[C@@H](CCC(N)=O)NC(=O)[C@H](NC(=O)[C@H](N)Cc1ccccc1)C(C)C)C(=O)N[C@H](CC(C)C)C(N)=O [listing 1 of 2 here] | 3 µM (≈ 4.92 µg/mL) | 48 µM (≈ 78.7 µg/mL) | 3 µM (≈ 4.92 µg/mL) | 3 µM (≈ 4.92 µg/mL) | 12 µM (≈ 19.7 µg/mL) | 6 µM (≈ 9.84 µg/mL) | 6 µM (≈ 9.84 µg/mL) | 6 µM (≈ 9.84 µg/mL) | 6 µM (≈ 9.84 µg/mL) | 6 µM (≈ 9.84 µg/mL) | 1.5 µM (≈ 2.46 µg/mL) | 6 µM (≈ 9.84 µg/mL) | 3 µM (≈ 4.92 µg/mL) | 3 µM (≈ 4.92 µg/mL) | 3 µM (≈ 4.92 µg/mL) | 12 µM (≈ 19.7 µg/mL) | 6 µM (≈ 9.84 µg/mL) |  |  |  | MIC [7]: > 48 µM
4 | CC[C@H](C)[C@H](NC(=O)[C@H](CCCNC(=N)N)NC(=O)CNC(=O)[C@H](CC(C)C)NC(=O)[C@H](Cc1ccccc1)NC(=O)[C@H](CCCCN)NC(=O)[C@H](CO)NC(=O)[C@H](Cc1ccccc1)NC(=O)[C@H](Cc1c[nH]c2ccccc12)NC(=O)[C@@H]1CCCN1C(=O)[C@H](CC(C)C)NC(=O)[C@@H](N)Cc1ccccc1)C(=O)N[C@@H](CC(C)C)C(N)=O (H-FLPWFSKFLGRIL-NH2) | 3 µM (≈ 4.87 µg/mL) | > 48 µM | 3 µM (≈ 4.87 µg/mL) | 3 µM (≈ 4.87 µg/mL) | 24 µM (≈ 39 µg/mL) | 6 µM (≈ 9.74 µg/mL) | 12 µM (≈ 19.5 µg/mL) | 12 µM (≈ 19.5 µg/mL) | 6 µM (≈ 9.74 µg/mL) | 12 µM (≈ 19.5 µg/mL) | 3 µM (≈ 4.87 µg/mL) | 12 µM (≈ 19.5 µg/mL) | 12 µM (≈ 19.5 µg/mL) | 3 µM (≈ 4.87 µg/mL) | 6 µM (≈ 9.74 µg/mL) | 12 µM (≈ 19.5 µg/mL) | 12 µM (≈ 19.5 µg/mL) | 64% | 9% | 19% | hemolysis at 40 min, 1.5 µM [22]: 4%; hemolysis at 40 min, 24 µM [23]: 93%
5 | CC[C@@H](C)[C@@H](NC(=O)[C@@H](CCCNC(=N)N)NC(=O)CNC(=O)[C@@H](CC(C)C)NC(=O)[C@@H](Cc1ccccc1)NC(=O)[C@@H](CCCCN)NC(=O)[C@@H](CO)NC(=O)[C@@H](Cc1ccccc1)NC(=O)[C@@H](Cc1c[nH]c2ccccc12)NC(=O)[C@@H](CCC(N)=O)NC(=O)[C@H](NC(=O)[C@H](N)Cc1ccccc1)C(C)C)C(=O)N[C@H](CC(C)C)C(N)=O [listing 2 of 2 here] |  |  |  |  |  |  |  |  |  |  |  |  |  |  |  |  |  | 88% | 13% | 46% | hemolysis at 40 min, 1.5 µM [22]: 5%; hemolysis at 40 min, 24 µM [23]: 90%
